In ChEMBL document CHEMBL1147211, “Synthetic N-pyridinyl(methyl)-indol-3-ylpropanamides as new potential immunosuppressive agents” (Eur J Med Chem, 2007):
Calls of active or inactive are those of the source. No cut-off for these calls is given here.

Experiments:
[1] = (§1) Antiproliferative activity against ConA-stimulated mouse splenocytes at 90 uM after 72 hrs by MTT assay; assay type: functional; details: Splenocyte
Summary of the method: (§2)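 Spleens pooled from two 8-week-old female C57BL/6 mice were homogenized in HBSS, and red cells were lysed with 20 mM Tris-HCl/140 mM NH4Cl. Cells were seeded at 1.5×10^5/well and stimulated with 1 ug/mL ConA plus compound in complete RPMI with 50 µM mercaptoethanol, at 37 °C and 5% CO2 for 72 h. Read-out was MTT for 4 h and OD at 570 nm, in sextuplicate. Inhibition was calculated as (OD control − OD treated)/OD control × 100.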

[2] = Cytotoxicity assessed as cell viability of ConA-stimulated mouse splenocytes at 100 uM after 48 hrs by MTT assay
[3] = Antiproliferative activity against PHA-stimulated human peripheral blood lymphocytes assessed as [3H]thymidine uptake after 48 hrs; assay type: functional; details: PBL
Summary of the method: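 Human PBL from healthy donors were isolated by Ficoll-Hypaque and seeded at 1×10^5/well. They were stimulated with 0.3 µg/mL PHA plus compound (6.25–100 µM; DMSO stock diluted in complete RPMI) at 37 °C and 5% CO2 for 48 h. [3H]thymidine (1 µCi/well) was added for the last 6–8 h, and uptake was counted by beta counter, in sextuplicate. Values are mean ± SEM of three independent experiments.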

[4] = (§3) Antiproliferative activity against ConA-stimulated mouse splenocytes at 30 uM after 72 hrs by MTT assay; assay type: functional; details: Splenocyte; summary of the method: as §2
Mus musculus = experiment: Inhibition of DTH foot-pad swelling in orally dosed BALB/C mouse after 5 days; assay type: functional
Summary of the method: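 Female BALB/c mice, 8–9 weeks old and five per group, were primed i.v. with 5×10^6 SRBC in PBS. Compound in olive oil was given orally once daily for five days, from priming until challenge. On day 4, 3–4×10^8 SRBC were injected into the right hind footpad and PBS into the left. Footpad swelling difference was measured 24 h later, and inhibition was expressed relative to control mice.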

Splenocyte [5] = experiment: Inhibition of mitogen dependent T cell proliferation in mouse splenocytes; assay type: functional, cell-based; summary of the method: as §2
Splenocyte [6] = experiment: as §1; assay type: functional; summary of the method: as §2
Splenocyte [7] = experiment: as §3; assay type: functional; summary of the method: as §2

Row | SMILES | inhibition at 90 µM [1] | inhibition at 30 µM [4] | Activity (Splenocyte [6]) | Activity (Splenocyte [7]) | other results
1 | O=C(CCc1cn(Cc2ccc(Cl)cc2)c2ccccc12)Nc1ccncc1 | 87% | 19% | – | – | Cell viability [2]: 95%; IC50 [3]: 25 µM; Inhibition (Mus musculus): 69%; IC50 (Splenocyte [5]): 17 µM
2 | Cc1cc(C)nc(NC(=O)CCc2cn(Cc3ccc(Cl)cc3)c3ccc(Cl)cc23)c1 | – | – | inactive | inactive | –
3 | O=C(CCc1cn(Cc2ccc(Cl)cc2)c2ccccc12)NCc1cccnc1 | 55% | 27% | – | – | –
4 | Cn1cc(CCC(=O)NCc2cccnc2)c2cc(Cl)ccc21 | 37% | 22% | – | – | –
5 | Cc1cc(C)nc(NC(=O)CCc2c[nH]c3ccccc23)c1 | 76% | 22% | – | – | –
6 | Cn1cc(CCC(=O)Nc2ccncc2)c2cc(Cl)ccc21 | – | – | inactive | inactive | –
7 | O=C(CCc1c[nH]c2ccccc12)NCc1cccnc1 | 38% | 38% | – | – | –
8 | O=C(CCc1cn(Cc2ccccc2)c2ccccc12)Nc1ccncc1 | – | – | inactive | inactive | –
9 | Cc1cc(C)nc(NC(=O)CCc2cn(Cc3ccc(Cl)cc3)c3ccccc23)c1 | – | – | inactive | inactive | –
10 | O=C(CCc1cn(Cc2ccc(Cl)cc2)c2ccc(Cl)cc12)NCc1cccnc1 | – | – | inactive | inactive | –
11 | Cc1cc(C)nc(NC(=O)CCc2cn(Cc3ccccc3)c3ccccc23)c1 | – | – | inactive | inactive | –
12 | O=C(CCc1cn(Cc2ccccc2)c2ccccc12)NCc1cccnc1 | 38% | 20% | – | – | –
13 | O=C(CCc1c[nH]c2ccccc12)Nc1ccncc1 | – | – | inactive | inactive | –
